Hits are enriched below; roughly 6.3% of the tested compounds scored in any of these assays.
PostGolgi yeast – growth inhibition of a yeast mutant, post-Golgi transport screen; post-Golgi transport phenotypic cell assay; inhibition, % at 10 µM; 98,000 compounds, 0.9% hits;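 also: yeast cells grown in 1536-well plates; yeast grown about 18 h at 30C before absorbance read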
Ecoli WT expand – growth inhibitors of E. coli BW25113 wild type | OD600 absorbance | growth inhibition, % at 100 µM | 98,000 compounds, 0.15% hits | AID 710;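 active = growth inhibition above about 50% at one test dose, limit read from the data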;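 also: growth measured after 20 h incubation at 37 °C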
PostGolgi ctrl – inhibits growth of the yeast control strain; efflux-deficient yeast background strain, growth absorbance A615, 16 h; inhibition, % at 10 µM; 98,000 compounds, 5% hits; AID 738
tolC growth inh – E. coli tolC mutant growth inhibition; growth inhibition, % at 10 µM (by protocol); E. coli BW25113 tolC mutant growth, OD615; 65,000 compounds, 2.2% hits;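 active = growth inhibition at or above a cutoff equal to the mean over every tested compound plus 3 SD, cut at about 60% in these data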;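 also: growth measured after 20 h incubation at 37 °C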
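Test system: E. coli BW25113 ΔtolC::kan bacteria; incubation: 37 °C, 20 h exposure; medium: LB broth supplemented with 50 µg/mL kanamycin; read-out basis: percent growth inhibition; signal: A615 absorbance measurement; compound: 10 µM final, single dose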
Numbers without * were called inactive. Rule as the data show it, unless noted: active = inhibition above about 30%; inactive = the rest.

What do the screens show for `CCc1c(C(=O)Nc2cc(C)ccc2OC)[nH]c(C)c1C(C)=O`?
PostGolgi yeast: 29; Ecoli WT expand: -19; PostGolgi ctrl: 55*; tolC growth inh: -4

Results for COc1cccc(-c2nnc(NC(=O)C(C)C)o2)c1 ?
PostGolgi yeast: -11; Ecoli WT expand: 9; PostGolgi ctrl: -2

What do the screens show for `CCn1cc(C(=O)NCCCN2CCC(C)CC2)c2cc(OC)c(OC)cc2c1=O`?
PostGolgi yeast: -1; Ecoli WT expand: 7; PostGolgi ctrl: -3; tolC growth inh: -15

Results for Cc1cccc(NC(=O)c2cccc(NS(=O)(=O)c3ccc(Cl)cc3)c2)c1 ?
PostGolgi yeast: -2; Ecoli WT expand: 2; PostGolgi ctrl: -7

How did CC(C)(C)c1[nH]nc2c1C(Cc1ccccc1)C(C#N)=C(N)O2 (stereo unspecified) do in these assays?
PostGolgi yeast: -7; Ecoli WT expand: 10; PostGolgi ctrl: 40*; tolC growth inh: 64*

Results for CC1CC(C)CN(C(=O)c2ccc3c(c2)N(Cc2ccccc2)CCS3)C1 (stereo unspecified) ?
PostGolgi yeast: 88*; Ecoli WT expand: -22; PostGolgi ctrl: 75*

How did CCOCC(=O)Nc1cc(-c2cn3cccnc3n2)ccc1C do in these assays?
PostGolgi yeast: -21; Ecoli WT expand: 8; PostGolgi ctrl: 36*; tolC growth inh: -19

How did COc1ccc(-c2nc(N)ncc2-c2csc(C)n2)c(O)c1 do in these assays?
PostGolgi yeast: -5; Ecoli WT expand: -2; PostGolgi ctrl: 4; tolC growth inh: -18

How did CCc1c(C(C)O)oc2ccc3c(C)cc(=O)oc3c12 (stereo unspecified) do in these assays?
PostGolgi yeast: -7; Ecoli WT expand: 2; PostGolgi ctrl: 1; tolC growth inh: 13

Results for CCc1c(C)nc2cc(-c3ccc(OC)c(OC)c3)nn2c1NCC1CC1 ?
PostGolgi yeast: 12; Ecoli WT expand: -12; PostGolgi ctrl: 22

What do the screens show for `CCCNC(=O)c1ccccc1NC(=O)c1ccc(CSc2ccccc2)cc1`?
PostGolgi yeast: 12; Ecoli WT expand: -3; PostGolgi ctrl: 80*

How did COc1cc(C2C(C(=O)c3ccc(C)o3)=C(O)C(=O)N2c2cc(C)on2)cc(Br)c1O (stereo unspecified) do in these assays?
PostGolgi yeast: 9; Ecoli WT expand: -8; PostGolgi ctrl: -8; tolC growth inh: 65*

How did O=c1c2cnn(-c3ccccc3)c2ncn1Cc1ccco1 do in these assays?
PostGolgi yeast: 1; Ecoli WT expand: 0; PostGolgi ctrl: 0

Results for COc1cccc(OCC(O)CN(CCO)Cc2ccccc2)c1 (stereo unspecified) ?
PostGolgi yeast: -8; Ecoli WT expand: -2; PostGolgi ctrl: 6; tolC growth inh: -6

What do the screens show for `Cc1cc(C(=O)CSc2nc3ccc(Cl)cc3[nH]2)c(C)n1C`?
PostGolgi yeast: 55*; Ecoli WT expand: -12; PostGolgi ctrl: 84*; tolC growth inh: 12

Results for O=[N+]([O-])c1ccc(N2CCN(S(=O)(=O)c3ccc(Cl)cc3)CC2)cc1NCc1cccnc1 ?
PostGolgi yeast: 71*; Ecoli WT expand: -9; PostGolgi ctrl: 11

What do the screens show for `O=C(CSCc1ccccc1)Nc1nccs1`?
PostGolgi yeast: -13; Ecoli WT expand: 1; PostGolgi ctrl: 3; tolC growth inh: -4

How did Cn1c(N/N=C/c2cccs2)cc(=O)n(C)c1=O do in these assays?
PostGolgi yeast: 1; Ecoli WT expand: -3; PostGolgi ctrl: 35*

How did O=C(Nc1ccn(-c2ccccc2)n1)c1ccc(S(=O)(=O)N2CCCCCC2)cc1 do in these assays?
PostGolgi yeast: -8; Ecoli WT expand: -22; PostGolgi ctrl: 31*; tolC growth inh: 31

How did Cc1nc(NS(=O)(=O)c2cccs2)c2c3c(sc2n1)CCC3 do in these assays?
PostGolgi yeast: -3; Ecoli WT expand: -3; PostGolgi ctrl: 29; tolC growth inh: 20

What do the screens show for `CC1CC(C)CN(C(=O)CSc2nc(Cc3cccs3)nc3ccccc23)C1` (stereo unspecified)?
PostGolgi yeast: 17; Ecoli WT expand: -13; PostGolgi ctrl: 18

Results for C=CCn1c(SCC(=O)Nc2ncc(Cc3cc(C(F)(F)F)ccc3Cl)s2)nnc1-c1ccncc1 ?
PostGolgi yeast: 2; Ecoli WT expand: -17; PostGolgi ctrl: -6

Results for CCOC(=O)CSc1nnnn1-c1cc(OC)c(Cl)cc1OC ?
PostGolgi yeast: 5; Ecoli WT expand: -2; PostGolgi ctrl: 3; tolC growth inh: -18

How did Cc1ccc2[nH]c(=O)c(CN(CCN3CCOCC3)C(=O)Nc3ccccc3F)cc2c1 do in these assays?
PostGolgi yeast: 0; Ecoli WT expand: -5; PostGolgi ctrl: 46*; tolC growth inh: -8

What do the screens show for `O=C(CN(C1CCCCC1)S(=O)(=O)c1ccc(Cl)cc1)NCc1ccncc1`?
PostGolgi yeast: 1; Ecoli WT expand: 0; PostGolgi ctrl: 0; tolC growth inh: 6

Results for COc1cccc(Oc2cn[nH]c2-c2ccc(O)cc2O)c1 ?
PostGolgi yeast: -1; Ecoli WT expand: 24; PostGolgi ctrl: 16; tolC growth inh: 96*

How did COC(=O)C1=C(C)N=C2SC(C)C(=O)N2C1c1cccs1 (stereo unspecified) do in these assays?
PostGolgi yeast: 17; Ecoli WT expand: 1; PostGolgi ctrl: 6; tolC growth inh: 16

What do the screens show for `COc1ccc(-c2cn3c(n2)CCC3)cc1`?
PostGolgi yeast: -4; Ecoli WT expand: 10; PostGolgi ctrl: 4; tolC growth inh: -12

Results for CC(=O)c1c(C(C)=O)c(C)n(-c2nc(-c3ccc(Br)cc3)c(C)s2)c1C ?
PostGolgi yeast: -9; Ecoli WT expand: -8; PostGolgi ctrl: 56*

What do the screens show for `Cc1nn(C)c(Oc2ccccc2)c1CCNS(=O)(=O)c1ccccc1`?
PostGolgi yeast: -21; Ecoli WT expand: 8; PostGolgi ctrl: 38*

How did CC(/C=N/n1cnnc1)=C\c1ccco1 do in these assays?
PostGolgi yeast: 8; Ecoli WT expand: 3; PostGolgi ctrl: 12; tolC growth inh: -13

Results for CN(C)c1nc(SCc2ccccc2)nc(N2CCOCC2)n1 ?
PostGolgi yeast: -21; Ecoli WT expand: 10; PostGolgi ctrl: 7

How did COc1cc(CNCCc2ccccc2)ccc1OCc1ccc(Cl)nc1 do in these assays?
PostGolgi yeast: 18; Ecoli WT expand: 1; PostGolgi ctrl: 39*

How did CCc1ccc(S(=O)(=O)NCCc2csc(-c3ccccc3)n2)s1 do in these assays?
PostGolgi yeast: 16; Ecoli WT expand: -16; PostGolgi ctrl: 42*; tolC growth inh: 93*

Results for O=C1CC(c2cccs2)Cc2nc(NCC3CCCO3)ncc21 (stereo unspecified) ?
PostGolgi yeast: 1; Ecoli WT expand: -1; PostGolgi ctrl: -1; tolC growth inh: -18

Results for CC(C)c1ccccc1NC(=O)c1cccnc1 ?
PostGolgi yeast: 5; Ecoli WT expand: 2; PostGolgi ctrl: 15; tolC growth inh: -16

What do the screens show for `Cc1ccccc1C(=O)N1CCN(c2ccc(NC(=O)CSc3ccc(Cl)cc3)cc2)CC1`?
PostGolgi yeast: 79*; Ecoli WT expand: -19; PostGolgi ctrl: 53*

How did COc1cccc(NS(=O)(=O)c2c(C)cc(C)cc2C)c1 do in these assays?
PostGolgi yeast: -4; Ecoli WT expand: 6; PostGolgi ctrl: 32*; tolC growth inh: 22

Results for COC(=O)c1ccc2c(c1)N(Cc1nc(-c3ccc(Cl)cc3)oc1C)C(=O)C1CCCN21 (stereo unspecified) ?
tolC growth inh: -2
